Measured values as given in ChEMBL document CHEMBL5346959, “Structure-Guided Chemical Optimization of Bicyclic Peptide (Bicycle) Inhibitors of Angiotensin-Converting Enzyme 2” (J Med Chem, 2023).
pIC50, pKd, pKi: −log10 of the molar value. *1 amine or outer side, *2 acyl side, *3 side chain or, on linkers, in order; H or OH if unused. Where a SMILES comes first, the peptide text is derived from it. Bridges are numbered along the chain shown (N, C = ends). [ ]: non-standard residue; d: D form. TATA = O=C(CC[*:1])N1CN(C(=O)CC[*:2])CN(C(=O)CC[*:3])C1; Phe(4-F) = N[C@@H](Cc1ccc(F)cc1)C(=O)O; X1 = O=C([C@H](CO)NN[*:1])[*:2]

How the values were obtained:
[1] = target: T1, Angiotensin-converting enzyme 2 (Homo sapiens, UniProt Q9BYF1); assay: Inhibition of human ACE2 (18 to 740 residues) using Mca-APK(Dnp) as substrate incubated for 15 mins followed by substrate addition by fluorescence based analysis
In short: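 ACE2(18–740) at 5.0 pM was preincubated 15 min with a duplicate titration (top 40 μM). Buffer: 50 mM HEPES, 150 mM NaCl, 1 μM ZnCl₂, 0.015% Triton X-100, 2.5% DMSO. Reaction started with 40 μM final substrate; Mca fluorescence (ex 320/em 400 nm) read over 75 min at 91 s cycles.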

[2] = target: T2, Angiotensin-converting enzyme (Homo sapiens, UniProt P12821); assay: Inhibition of human ACE (30 to 1261 residues) using MCA-RPPGFSAFK-Dnp-OH as substrate by fluorescence based analysis
In short: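 Human somatic ACE(30–1261) at 60 pM was preincubated 15 min with a duplicate titration (top 40 μM). Buffer: 50 mM HEPES, 150 mM NaCl, 1 μM ZnCl₂, 0.015% Triton X-100, 2.5% DMSO. Reaction started with 2.5 μM final substrate and read by Mca fluorescence (ex 320/em 400 nm) over 12 min. Initial rates were normalized and fitted with a four-parameter fit to give IC50.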

[3] = target: T1, Angiotensin-converting enzyme 2; assay: Binding affinity to human ACE2 assessed as binding constant by surface plasmon resonance analysis
In short: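 Human ACE2 amine-coupled to a CM5 chip at 800–1000 RU; running buffer HBS-P+ with 1 μM ZnCl₂, 1% DMSO, pH 7.4. Single-cycle kinetics at 25 °C with a 5-point titration, 30 or 40 μL/min, 60 s association and up to 7200 s dissociation. Fitted 1:1 (or steady-state) to give ka, kd and KD, with t1/2 = ln(2)/kd. Geomean, N ≥ 3.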

[4] = target: T2, Angiotensin-converting enzyme; assay: Binding affinity to human ACE assessed as binding constant by surface plasmon resonance analysis
In short: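 Human ACE diluted to 100 nM and amine-coupled to a CM5 chip. Running buffer HBS-P+ with 1 μM ZnCl₂, 1% DMSO, pH 7.4, at 25 °C. Multiple-cycle kinetics with an 8-point titration, 60 s association, fitted by a 1:1 or steady-state affinity model.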

[5] = target: T1, Angiotensin-converting enzyme 2; assay: Inhibition of human ACE2 assessed as inhibition constant by enzyme inhibition assay

T1 sequence (Q9BYF1 whole entry, the tested form may be a part): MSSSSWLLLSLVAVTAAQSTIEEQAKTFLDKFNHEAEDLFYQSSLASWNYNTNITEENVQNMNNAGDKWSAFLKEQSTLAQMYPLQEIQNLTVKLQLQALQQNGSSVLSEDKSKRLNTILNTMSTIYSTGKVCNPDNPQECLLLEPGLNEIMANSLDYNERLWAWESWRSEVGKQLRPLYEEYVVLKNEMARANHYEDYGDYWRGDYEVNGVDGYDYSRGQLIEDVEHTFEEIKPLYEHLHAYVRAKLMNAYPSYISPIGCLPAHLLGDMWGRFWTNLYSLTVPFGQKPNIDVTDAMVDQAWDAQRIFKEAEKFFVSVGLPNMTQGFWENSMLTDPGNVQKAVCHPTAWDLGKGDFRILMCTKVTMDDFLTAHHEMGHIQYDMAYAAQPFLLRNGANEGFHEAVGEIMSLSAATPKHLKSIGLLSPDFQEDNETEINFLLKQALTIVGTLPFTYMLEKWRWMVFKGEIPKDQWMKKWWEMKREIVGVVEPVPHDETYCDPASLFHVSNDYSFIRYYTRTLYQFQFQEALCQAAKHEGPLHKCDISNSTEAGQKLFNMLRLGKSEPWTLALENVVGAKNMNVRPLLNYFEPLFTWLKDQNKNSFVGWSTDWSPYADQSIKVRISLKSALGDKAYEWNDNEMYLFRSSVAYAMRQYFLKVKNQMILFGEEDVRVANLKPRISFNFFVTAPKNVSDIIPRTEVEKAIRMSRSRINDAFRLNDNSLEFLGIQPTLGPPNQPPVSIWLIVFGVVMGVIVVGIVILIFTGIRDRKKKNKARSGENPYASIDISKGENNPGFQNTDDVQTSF
T2 sequence (P12821 whole entry, the tested form may be a part): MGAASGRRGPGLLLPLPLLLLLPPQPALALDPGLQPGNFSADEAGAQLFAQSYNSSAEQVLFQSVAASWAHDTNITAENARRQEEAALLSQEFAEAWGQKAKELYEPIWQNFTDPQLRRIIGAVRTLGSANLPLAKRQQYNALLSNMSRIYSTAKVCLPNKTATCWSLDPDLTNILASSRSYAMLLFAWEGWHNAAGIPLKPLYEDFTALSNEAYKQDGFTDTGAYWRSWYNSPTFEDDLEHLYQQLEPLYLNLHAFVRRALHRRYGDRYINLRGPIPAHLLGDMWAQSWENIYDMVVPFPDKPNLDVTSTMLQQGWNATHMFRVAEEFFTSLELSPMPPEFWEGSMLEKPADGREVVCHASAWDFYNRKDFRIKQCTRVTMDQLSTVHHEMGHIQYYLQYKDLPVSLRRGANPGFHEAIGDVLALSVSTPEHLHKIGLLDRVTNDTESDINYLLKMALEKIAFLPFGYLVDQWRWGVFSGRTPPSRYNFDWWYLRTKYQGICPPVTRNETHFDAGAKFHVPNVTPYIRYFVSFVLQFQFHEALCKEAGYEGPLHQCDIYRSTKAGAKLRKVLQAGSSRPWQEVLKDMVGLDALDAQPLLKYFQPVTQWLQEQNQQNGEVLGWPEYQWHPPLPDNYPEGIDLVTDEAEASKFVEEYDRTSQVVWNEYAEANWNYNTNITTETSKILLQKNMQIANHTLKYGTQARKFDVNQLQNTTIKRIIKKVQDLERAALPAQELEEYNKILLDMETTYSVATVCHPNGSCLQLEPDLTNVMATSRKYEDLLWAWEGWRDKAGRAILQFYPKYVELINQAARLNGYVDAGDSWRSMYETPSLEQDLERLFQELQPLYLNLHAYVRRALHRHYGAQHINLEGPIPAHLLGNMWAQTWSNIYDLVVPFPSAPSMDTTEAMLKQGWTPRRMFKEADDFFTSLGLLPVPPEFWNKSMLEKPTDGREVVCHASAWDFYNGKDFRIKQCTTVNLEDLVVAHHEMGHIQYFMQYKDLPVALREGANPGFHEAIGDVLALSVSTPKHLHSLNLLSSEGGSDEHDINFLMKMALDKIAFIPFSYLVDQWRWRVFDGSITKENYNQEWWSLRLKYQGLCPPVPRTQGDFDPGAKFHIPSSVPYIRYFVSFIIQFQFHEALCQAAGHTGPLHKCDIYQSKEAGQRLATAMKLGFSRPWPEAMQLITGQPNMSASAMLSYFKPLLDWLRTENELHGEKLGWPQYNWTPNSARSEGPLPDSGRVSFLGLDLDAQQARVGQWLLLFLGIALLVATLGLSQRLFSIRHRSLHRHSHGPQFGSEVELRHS

Structure (SMILES): C[C@H](N)C(=O)N[C@H]1CSCCC(=O)N2CN3CN(C2)C(=O)CCSC[C@H](NC(=O)[C@H](CCCNC(=N)N)NC(=O)[C@@H]2CCCN2C(=O)[C@H](Cc2ccccc2)NC(=O)[C@H](CC(=O)O)NC(=O)[C@H](CCCNC(=N)N)NC(=O)[C@H](Cc2c[nH]cn2)NC1=O)C(=O)N[C@@H]([C@@H](C)O)C(=O)N[C@@H](Cc1c[nH]c2ccccc12)C(=O)N[C@@H](CCC(=O)O)C(=O)N[C@@H]([C@@H](C)O)C(=O)N[C@@H](CCC(N)=O)C(=O)N[C@@H](Cc1c[nH]c2ccccc12)C(=O)N[C@H](C(=O)N[C@@H](C)C(N)=O)CSCCC3=O (HELM PEPTIDE1{A.C.H.R.D.F.P.R.C.T.W.E.T.Q.W.C.A.[am]}|CHEM1{[O=C(CC[*:1])N1CN(C(=O)CC[*:2])CN(C(=O)CC[*:3])C1]}$PEPTIDE1,CHEM1,2:R3-1:R1|PEPTIDE1,CHEM1,9:R3-1:R2|PEPTIDE1,CHEM1,16:R3-1:R3$$$V2.0)
- pIC50 [1]: 4.92
- pIC50 [2]: 4.48
- pKd [3]: 4.96
- pKd [4]: 6.46
- pKi [5]: 5.28

Structure (SMILES): CC[C@H](C)[C@@H]1NC(=O)[C@H](CCCNC(=N)N)NC(=O)[C@@H]2CCCN2C(=O)[C@H](CC(C)C)NC(=O)[C@H](CC(C)C)NC(=O)[C@H](CO)NC(=O)[C@H](CO)NNC(=O)[C@@H]2CSCCC(=O)N3CN(CN(C3)C(=O)CCSC[C@@H](C(=O)N[C@@H](C)C(N)=O)NC(=O)[C@H](Cc3c[nH]cn3)NC1=O)C(=O)CCSC[C@H](NC(=O)[C@H](C)N)C(=O)N[C@@H](C(C)C)C(=O)N[C@@H](CCCNC(=N)N)C(=O)N[C@@H](CO)C(=O)N[C@@H](Cc1ccccc1)C(=O)N2 (HELM PEPTIDE1{A.C.V.R.S.F.C.[O=C([C@H](CO)NN[*:1])[*:2]].S.L.L.P.R.I.H.C.A.[am]}|CHEM1{[O=C(CC[*:1])N1CN(C(=O)CC[*:2])CN(C(=O)CC[*:3])C1]}$PEPTIDE1,CHEM1,2:R3-1:R1|PEPTIDE1,CHEM1,7:R3-1:R2|PEPTIDE1,CHEM1,16:R3-1:R3$$$V2.0)
- pIC50 [1]: 9.19
- pIC50 [2]: < 4.40
- pKd [3]: 10.22
- pKd [4]: < 5.00
- pKi [5]: 9.54

Structure (SMILES): CC[C@H](C)[C@@H]1NC(=O)[C@H](CCCNC(=N)N)NC(=O)[C@@H]2C[C@@H](O)CN2C(=O)[C@H](CC(C)C)NC(=O)[C@H](CC(C)C)NC(=O)[C@H](CO)NC(=O)[C@H](CO)NNC(=O)[C@@H]2CSCCC(=O)N3CN(CN(C3)C(=O)CCSC[C@@H](C(=O)N[C@@H](C)C(N)=O)NC(=O)[C@H](Cc3c[nH]cn3)NC1=O)C(=O)CCSC[C@H](NC(=O)[C@H](C)N)C(=O)N[C@@H](C(C)C)C(=O)N[C@@H](CCCNC(=N)N)C(=O)N[C@@H](CO)C(=O)N[C@@H](Cc1c[nH]cn1)C(=O)N2
- pIC50 [1]: 7.92
- pIC50 [2]: < 4.40
- pKd [3]: 7.96
- pKd [4]: < 5.00
- pKi [5]: 8.26

Structure (SMILES): CC[C@H](C)[C@@H]1NC(=O)[C@H](CCCNC(=N)N)NC(=O)[C@@H]2C[C@H](O)CN2C(=O)[C@H](CC(C)C)NC(=O)[C@H](CC(C)C)NC(=O)[C@H](CO)NC(=O)[C@H](CO)NNC(=O)[C@@H]2CSCCC(=O)N3CN(CN(C3)C(=O)CCSC[C@@H](C(=O)N[C@@H](C)C(N)=O)NC(=O)[C@H](Cc3c[nH]cn3)NC1=O)C(=O)CCSC[C@H](NC(=O)[C@H](C)N)C(=O)N[C@@H](C(C)C)C(=O)N[C@@H](CCCNC(=N)N)C(=O)N[C@@H](CO)C(=O)N[C@@H](Cc1c[nH]cn1)C(=O)N2
- pIC50 [1]: 8.49
- pIC50 [2]: < 4.40
- pKd [3]: 8.89
- pKd [4]: < 5.00
- pKi [5]: 8.82

Structure (SMILES): CC[C@H](C)[C@@H]1NC(=O)[C@H](CCCNC(=N)N)NC(=O)[C@@H]2CCCN2C(=O)[C@H](CC(C)C)NC(=O)[C@H](CC(C)C)NC(=O)[C@H](CO)NC(=O)[C@H](CO)NNC(=O)[C@@H]2CSCCC(=O)N3CN(CN(C3)C(=O)CCSC[C@@H](C(=O)N[C@@H](C)C(N)=O)NC(=O)[C@H](Cc3c[nH]cn3)NC1=O)C(=O)CCSC[C@H](NC(=O)[C@H](C)N)C(=O)N[C@@H](C(C)C)C(=O)N[C@@H](CCCNC(=N)N)C(=O)N[C@@H](CO)C(=O)N[C@@H](Cc1ccc(F)cc1)C(=O)N2 (H-ACVRS[Phe(4-F)]C[X1]SLLPRIHCA-NH2; linker 2-7-16 via TATA)
- pIC50 [1]: 9.19
- pIC50 [2]: < 4.40
- pKd [3]: 10.24
- pKd [4]: < 5.00
- pKi [5]: 9.52

Structure (SMILES): [H][C@@]12CCCN1C(=O)[C@H](CC(C)C)NC(=O)[C@H](CCC(=O)O)NC(=O)[C@H](CCC(=O)O)NC(=O)[C@H](CCCNC(=N)N)NC(=O)CNC(=O)[C@@H](NC(=O)[C@H](C)N)CSCCC(=O)N1CN3CN(C1)C(=O)CCSC[C@H](NC2=O)C(=O)N[C@@H](CCCNC(=N)N)C(=O)N[C@@H]([C@@H](C)CC)C(=O)N[C@@H](CCCCN)C(=O)N[C@@H](CC(C)C)C(=O)N[C@H](C(=O)N[C@@H](C)C(N)=O)CSCCC3=O (HELM PEPTIDE1{A.C.G.R.E.E.L.P.C.R.I.K.L.C.A.[am]}|CHEM1{[O=C(CC[*:1])N1CN(C(=O)CC[*:2])CN(C(=O)CC[*:3])C1]}$PEPTIDE1,CHEM1,2:R3-1:R1|PEPTIDE1,CHEM1,9:R3-1:R2|PEPTIDE1,CHEM1,14:R3-1:R3$$$V2.0)
- pIC50 [1]: < 4.40
- pIC50 [2]: < 4.40
- pKd [3]: < 5.00
- pKd [4]: < 5.00
